Screening data (PubChem)
OX1R antag-1 – antagonists of human orexin 1 receptor (OX1R); Orexin/Hypocretin receptor type 1 (Homo sapiens), O43613; OX1R-expressing cells, FRET antagonist read-out; inhibition, % at 6.6 µM; 330,000 compounds, 1.8% hits; in the data active = inhibition mostly above about 38%, no sharp cut-off; inactive = mostly below about 40%;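 also: 0% = agonist challenge alone and 100% = reference antagonist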
TAAR1 ag – human TAAR1 agonists, primary screen, Fluo-8 calcium fluorescence, CHO RD-HGA16 cells; vehicle wells 0%, saturating PEA agonist 100%; AID 624467, 2012; activation, % at 3 µM; 360,000 compounds, 0.99% hits;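 active = activation above the mean activation of all test compounds in the run plus 3 SD, cut at about 38% in these data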
Target sequence (Q96RJ0 whole entry, looked up): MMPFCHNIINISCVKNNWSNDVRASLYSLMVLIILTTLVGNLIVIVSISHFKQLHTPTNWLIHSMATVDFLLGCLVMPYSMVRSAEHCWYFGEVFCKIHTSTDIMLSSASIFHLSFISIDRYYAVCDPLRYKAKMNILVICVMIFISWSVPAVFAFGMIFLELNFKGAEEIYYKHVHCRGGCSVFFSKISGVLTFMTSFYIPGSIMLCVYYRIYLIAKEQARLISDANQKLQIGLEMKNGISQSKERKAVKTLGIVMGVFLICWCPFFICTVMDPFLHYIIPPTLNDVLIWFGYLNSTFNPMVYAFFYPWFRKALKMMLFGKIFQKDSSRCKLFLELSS
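System: CHO-derived RD-HGA16 cells with stable Gα16 and human TAAR1 / Times: 17-24 h plating, Fluo-8 75 min 37 °C, 30 min RT / Technique: calcium-sensitive Fluo-8 signal, excitation 470-495, emission 515-575 nm / Measure: % activation relative to PEA EC100 response / Benchmarks: DMSO and PEA EC100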
CHO parental Ca – ATP-evoked calcium signal inhibitors, parental CHO, primary screen, counter-screen for OX1R antagonist project, cell-based, fluorescence, Fluo-8 calcium dye; parental CHO-K1, ATP-induced calcium, Fluo-8 fluorescence; 330,000 compounds, 0.63% hits; inhibition, % at 5.6 µM; AID 463079, 2010;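 active = inhibition above that plate's mean sample inhibition plus 3 SD, cut at about 26% in these data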;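 also: 0% = ATP-challenged DMSO wells and 100% = DMSO wells without ATP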
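Test system: untransfected parental CHO cell line; also added: ATP stimulus; dosing: 5.6 µM, single dose; signal: calcium-sensitive Fluo-8 fluorescence; measure: percent inhibition of ATP-evoked calcium rise, normalized to controls; benchmarks: low control ATP plus DMSO, high control DMSO only; replication: one well per compound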
OX1R antag-2 – OX1R (HCRTR1) antagonists, primary screen, fluorescence, CHO/OX1R cells, Fluo-8 calcium, orexin A; inhibition, % at 5 µM; AID 434989, 2010; Orexin/Hypocretin receptor type 1 (Homo sapiens), O43613; Fluo-8 calcium fluorescence; 330,000 compounds, 0.43% hits;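 active = inhibition above its plate's threshold, mean inhibition of all tested compounds on the plate plus 3 SD, cut at about 37% in these data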;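 also: 0% = orexin A challenge wells and 100% = SB-334867-A antagonist wells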
GPR7 antag – GPR7 receptor antagonists, primary screen, cell-based, fluorescence, single concentration. inhibition, % at 4.4 µM. GPR7-expressing cells, fluorescence antagonist assay. Neuropeptides B/W receptor type 1 (Homo sapiens), P48145. 290,000 compounds, 1.1% hits; in the data active = inhibition above about 16%, passing the limit was not always enough;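 also: cells stimulated with the agonist NPW; 0% = agonist with vehicle and 100% = vehicle without agonist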
Target sequence (P48145 whole entry, looked up): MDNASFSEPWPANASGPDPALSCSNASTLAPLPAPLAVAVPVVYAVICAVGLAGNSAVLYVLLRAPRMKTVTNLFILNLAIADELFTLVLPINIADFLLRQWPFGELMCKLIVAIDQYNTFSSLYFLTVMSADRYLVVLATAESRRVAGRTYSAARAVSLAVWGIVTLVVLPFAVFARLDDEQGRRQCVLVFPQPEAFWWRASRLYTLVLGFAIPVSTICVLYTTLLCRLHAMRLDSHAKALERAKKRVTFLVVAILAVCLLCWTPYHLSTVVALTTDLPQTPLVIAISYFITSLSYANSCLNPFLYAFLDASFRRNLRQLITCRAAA
TAAR1 antag – human TAAR1 antagonists, primary screen, Fluo-8 calcium fluorescence, CHO RD-HGA16 cells; Trace amine-associated receptor 1 (Homo sapiens), Q96RJ0; antagonist; inhibition, % at 3 µM; 360,000 compounds, 1.5% hits;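 active = inhibition above a per-plate cutoff, the mean inhibition of test compounds on that plate plus 3 SD, cut at about 49% in these data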;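 also: 0% = DMSO plus EC80 beta-PEA response and 100% = DMSO alone without agonist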
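Assay system: RD-HGA16 CHO cells with stable hTAAR1 and Gα16 / Reagent: EC80 β-phenethylamine stimulus / Doses: 3 µM, single point / Timing: dye loading 75 min at 37 °C, then 30 min room temperature / Measured by: Fluo-8 intracellular calcium dye fluorescence, real-time kinetic reads / Controls: vehicle wells and EC80 agonist wells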
* marks the source's active call; other numbers are inactive results; · = no result given. Compounds with a hit are over-represented: about 4.6% of the library has one in this group of screens.

SMILES	OX1R antag-1	TAAR1 ag	CHO parental Ca	OX1R antag-2	GPR7 antag	TAAR1 antag
CCn1nnc(-c2ccccc2NS(=O)(=O)c2ccc(C(=O)OC)cc2)n1	9	0	-1	2	-5	34
CCOC(=O)c1cc(-c2ccc(C#N)cc2)nc2c1c(C)nn2CCC#N	6	3	-6	-10	5	-1
N=c1c(C(=O)NCC2CCCO2)cc2c(=O)n3ccccc3nc2n1Cc1ccc(Cl)cc1 (centres undefined)	39	0	-3	-12	14	-29
O=C(CNC(=O)C1COc2ccccc2O1)N/N=C/c1ccc(O)cc1O (centres undefined)	13	41*	-4	-1	3	-19
COc1ccc(NC(=O)Cn2nnc(-c3ccccc3NC(=O)c3cccs3)n2)cc1	10	11	-3	-22	-11	-2
CC1CCN(C(C(=O)Nc2ccc(C(C)C)cc2)c2ccc3c(c2)OCO3)CC1 (centres undefined)	13	2	31*	-27	-3	-30
CCOc1ccc(S(=O)(=O)N(C(=O)c2ccco2)c2cc3sc(=O)oc3c3ccccc23)cc1	6	3	82*	69*	-5	0
OC[C@@H]1CN(Cc2ccc3c(c2)OCO3)C[C@H](n2cnc3c(NCc4ccc(F)cc4)ncnc32)O1	·	8	·	·	·	23
Nc1nonc1-n1nnc(C(=O)N/N=C/c2cccc(Cl)c2)c1-c1ccc2c(c1)OCO2	22	15	7	10	-1	29
Cc1cc(C(=O)CSc2nc3ccccc3c(=O)n2C)c(C)n1CC1CCCO1 (centres undefined)	·	·	·	·	11	·
CN(C)NC(=O)c1ccc([N+](=O)[O-])s1	67*	0	-9	-19	-9	-1
Cc1nnc(SCC(=O)c2ccc(Cl)cc2)n(N)c1=O	50*	0	10	7	-4	-15
Cc1ccc(Cl)cc1N1CCN(C(=O)CCS(=O)(=O)c2ccc3c(c2)NC(=O)CO3)CC1	17	16	-11	17	-4	63*
COc1ccc(S(=O)(=O)Cc2ccc(C(=O)N3CCN(c4cc(Cl)ccc4C)CC3)o2)cc1	6	1	2	-19	-11	49*
Cc1ccc(SCC(=O)OCC(=O)N(C)CC(=O)Nc2ccc(F)cc2)cc1C	17	113*	-25	-26	·	42
CC(C)(C)c1ccc(OCCNC(=S)Nc2ccccc2)cc1	28	6	-13	-2	-12	16
COc1ccc(OC)c(NC(=O)c2cc(-c3cc(Cl)ccc3O)n[nH]2)c1	101*	15	35*	97*	0	32
O=C(C1=C[C@@H](c2coc3ccccc3c2=O)C[C@@H](OCc2ccc(CO)cc2)O1)N1CCN(Cc2ccc3c(c2)OCO3)CC1	11	12	-27	-17	-10	37
CC1(c2ccccc2Cl)NC(=O)N(CC(=O)Nc2ccccc2OC(F)F)C1=O (centres undefined)	43*	5	-17	-23	-7	0
CC1(c2nnnn2Cc2ccccc2)CCC(=O)N1CCCn1ccnc1 (centres undefined)	·	6	·	·	·	-9
CCCCn1c(N)c(N(CCC(C)C)C(=O)c2ccc([N+](=O)[O-])s2)c(=O)[nH]c1=O	37*	4	-22	-41	·	-2
CCCCNS(=O)(=O)c1cccc(NC(=O)[C@H]2C[C@H](O)[C@@H](CO)O2)c1	·	2	·	·	·	-9
CC(C)c1ccc(Oc2cccc3c2S(=O)(=O)N([C@H](C)c2ccccc2)C[C@@H](COCc2ccccc2)O3)cc1	·	0	·	·	·	-11
O=C(/C=C/c1cccc([N+](=O)[O-])c1)c1ccc([N+](=O)[O-])o1	59	50*	5	9	·	68*
COc1ccc(C2CC(=O)C(c3ccc(C(N)=O)cc3)=CN2Cc2ccccc2)cc1 (centres undefined)	·	1	·	·	·	-4
SMILES	OX1R antag-1	TAAR1 ag	CHO parental Ca	OX1R antag-2	GPR7 antag	TAAR1 antag
CC1=C(C(=O)N2CCOCC2)CC(CC(=O)NCc2ccco2)C(=O)N1Cc1ccc(C(C)(C)C)cc1 (centres undefined)	·	0	·	·	·	-3
CCCCCCCCN1C(=O)[C@@H](CC(=O)NCC2CCCCC2)C[C@@]2(C(=O)OC)C1=C[C@H](C(C)(C)C)O[C@@H]2C	·	4	·	·	·	-28
CCN1CCN(CC(=O)Nc2ccccc2)C(=O)C1=O	14	0	-10	-19	15*	-10
COc1ccc(CCN2C(=O)COc3ccccc3C2C(=O)NCc2ccccc2)cc1OC (centres undefined)	·	-1	·	·	·	2
O=C(NCc1ccccc1)c1ccc(Br)o1	-3	15	-7	-5	11	-2
CCCCCn1c(SCC2CCCO2)nc2cc(C(=O)N3CCC(C(N)=O)CC3)ccc2c1=O (centres undefined)	9	19	-19	-17	-5	25
O=C(Nc1ncccn1)c1ccc(Cl)c([N+](=O)[O-])c1	26*	2	1	-11	-7	6
C[C@H](CO)N1C[C@H](C)[C@@H](CN(C)C(=O)Nc2ccc3c(c2)OCCO3)OCc2cn(nn2)CCCC1=O	·	5	·	·	·	-3
CCCN(CC(=O)Nc1ccccc1OC)C(=O)c1ccc(S(=O)(=O)Nc2ccccc2)cc1	70*	8	1	16	·	15
CCCc1nc2nc(C)c(NS(=O)(=O)c3ccc([N+](=O)[O-])cc3)c(=O)n2[nH]1	50*	2	-5	-54	10	-7
NS(=O)(=O)c1cccc(NC(=O)CC2(CC(=O)O)CCCC2)c1	3	0	7	-9	1	-11
O=C(NCCc1ccc(Cl)cc1)Nc1ccc(Cl)cc1	10	42*	5	-9	-11	30
COC(=O)C1=C(C)N(Cc2ccccc2C(F)(F)F)C(=NCc2ccccc2C(F)(F)F)NC1c1cccc(F)c1 (centres undefined)	·	-1	·	·	·	6
COc1ccc(S(=O)(=O)N2CCOCC2)cc1N=Nc1sc(N)nc1-c1ccccc1	33	12	-4	-3	5	54*
CCN1/C(=C/C(C)=C/c2sc3ccccc3[n+]2CC)Sc2ccccc21	63*	17	87*	95*	2	32
CC(C)(C)c1ccc(C(=O)N2CCC2(C)C(=O)Nc2cnc3ccccc3c2)cc1 (centres undefined)	·	0	·	·	·	36
COC(=O)C1=C(C)N(Cc2cccc(C(F)(F)F)c2)C(=NCc2ccc(OC)cc2)NC1c1cccc(C(F)(F)F)c1 (centres undefined)	·	27	·	·	·	23
COc1ccc(NS(=O)(=O)c2ccc(OCC(=O)N3CCOCC3)cc2)cc1	1	10	2	-4	-12	-6
